Test results: ChEMBL document CHEMBL1143835, “Antipropionibacterial activity of BAL19403, a novel macrolide antibiotic” (2007)
≈ marks a conversion by molar mass, not a printed value.

Experiments:
[1] = system: Cutibacterium acnes; test: Antibacterial activity against drug-resistant Propionibacterium acnes SW10 after 48 hrs by broth microdilution method; assay type: functional
In short: (§1)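 Broth microdilution MIC in Wilkins-Chalgren broth without lysed horse blood, following CLSI anaerobe guidelines. Plates were held in anaerobic jars with atmosphere generators (O2 <0.1% by 2.5 h, CO2 >15% by 24 h) at 35 to 37°C for 48 h. Growth was read with an illuminated plate reader and magnifying mirror.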

[2] = system: Cutibacterium acnes; test: Antibacterial activity against drug-resistant Propionibacterium acnes SW16 after 48 hrs by broth microdilution method; assay type: functional; in short: as §1
[3] = system: Cutibacterium acnes; test: Antibacterial activity against drug-resistant Propionibacterium acnes SW17 after 48 hrs by broth microdilution method; assay type: functional; in short: as §1
[4] = system: Cutibacterium acnes; test: Antibacterial activity against drug-resistant Propionibacterium acnes SW26 after 48 hrs by broth microdilution method; assay type: functional; in short: as §1
[5] = system: Cutibacterium acnes; test: Antibacterial activity against drug-resistant Propionibacterium acnes D-04/97 after 48 hrs by broth microdilution method; assay type: functional; in short: as §1
[6] = system: Cutibacterium acnes; test: Antibacterial activity against drug-resistant Propionibacterium acnes OK8/97 after 48 hrs by broth microdilution method; assay type: functional; in short: as §1
[7] = system: Cutibacterium acnes; test: Antibacterial activity against drug-resistant Propionibacterium acnes EG7NS after 48 hrs by broth microdilution method; assay type: functional; in short: as §1
[8] = system: Cutibacterium acnes; test: Antibacterial activity against drug-resistant Propionibacterium acnes EG13NS after 48 hrs by broth microdilution method; assay type: functional; in short: as §1
[9] = system: Propionibacterium granulosum; test: Antibacterial activity against drug-resistant Propionibacterium granulosum NCTC-11865 after 48 hrs by broth microdilution method; assay type: functional; conditions: Cutibacterium granulosum, NCTC-11865, 48 h; in short: as §1
[10] = system: Cutibacterium acnes; test: Antibacterial activity against drug-resistant Propionibacterium acnes SW11 after 48 hrs by broth microdilution method; assay type: functional; in short: as §1
[11] = system: Cutibacterium acnes; test: Antibacterial activity against drug-resistant Propionibacterium acnes EG3NS after 48 hrs by broth microdilution method; assay type: functional; in short: as §1
[12] = system: Cutibacterium acnes; test: Antibacterial activity against drug-resistant Propionibacterium acnes SW3CD after 48 hrs by broth microdilution method; assay type: functional; in short: as §1
[13] = system: Cutibacterium acnes; test: Antibacterial activity against drug-resistant Propionibacterium acnes P95 after 48 hrs by broth microdilution method; assay type: functional; in short: as §1
[14] = system: Cutibacterium acnes; test: Antibacterial activity against drug-resistant Propionibacterium acnes FG7E after 48 hrs by broth microdilution method; assay type: functional; in short: as §1
[15] = system: Cutibacterium acnes; test: Antibacterial activity against drug-resistant Propionibacterium acnes GE4E after 48 hrs by broth microdilution method; assay type: functional; in short: as §1
[16] = system: Cutibacterium acnes; test: Antibacterial activity against drug-resistant Propionibacterium acnes SP64E after 48 hrs by broth microdilution method; assay type: functional; in short: as §1
[17] = system: Cutibacterium acnes; test: Antibacterial activity against drug-resistant Propionibacterium acnes SW101CDA after 48 hrs by broth microdilution method; assay type: functional; in short: as §1
[18] = system: Cutibacterium acnes; test: Antibacterial activity against drug-resistant Propionibacterium acnes P:413 after 48 hrs by broth microdilution method; assay type: functional; in short: as §1
[19] = system: Cutibacterium acnes; test: Antibacterial activity against drug-resistant Propionibacterium acnes P322:2 after 48 hrs by broth microdilution method; assay type: functional; in short: as §1
[20] = system: Cutibacterium acnes; test: Antibacterial activity against drug-resistant Propionibacterium acnes EG7NS after 72 hrs; assay type: functional
In short: (§2)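 MBC for P. acnes followed MIC assays by standard methodology. Samples were plated on Wilkins-Chalgren agar, incubated anaerobically in GENbox jars at 35 to 37°C, and examined for growth after 72 h.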

[21] = system: Cutibacterium acnes; test: Antibacterial activity against drug-resistant Propionibacterium acnes SW3CD after 72 hrs; assay type: functional; in short: as §2
[22] = system: Cutibacterium acnes; test: Antibacterial activity against drug-resistant Propionibacterium acnes P95 after 72 hrs; assay type: functional; in short: as §2
[23] = system: Cutibacterium acnes; test: MBC/MIC ratio of Propionibacterium acnes EG7NS; assay type: functional
In short: (§3)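 MIC by CLSI broth microdilution in Wilkins-Chalgren broth in anaerobic jars (O2 <0.1%, CO2 >15%), read after 48 h at 35–37°C on an illuminated plate reader. For MBC, samples were plated onto Wilkins-Chalgren agar and incubated anaerobically for 72 h at 35–37°C before growth was scored.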

[24] = system: Cutibacterium acnes; test: MBC/MIC ratio of Propionibacterium acnes SW3CD; assay type: functional; in short: as §3
[25] = system: Cutibacterium acnes; test: MBC/MIC ratio of Propionibacterium acnes P95; assay type: functional; in short: as §3
[26] = system: Cutibacterium acnes; test: MBC/MIC ratio of Propionibacterium acnes SW101T; assay type: functional; in short: as §3
[27] = system: Corynebacterium jeikeium; test: Antibacterial activity against Corynebacterium jeikeium after 48 hrs by broth microdilution method; assay type: functional
In short: (§4)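 Broth microdilution per CLSI in cation-adjusted Mueller-Hinton broth supplemented with 0.5% (vol/vol) Tween 80. Plates incubated at 35°C in ambient air for 44 to 48 h, then read visually. MICs in μg/ml; a geometric mean MIC was calculated across the corynebacterial strains.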

[28] = system: Corynebacterium diphtheriae; test: Antibacterial activity against Corynebacterium diphtheriae after 48 hrs by broth microdilution method; assay type: functional; in short: as §4
[29] = system: Corynebacterium amycolatum; test: Antibacterial activity against Corynebacterium amycolatum after 48 hrs by broth microdilution method; assay type: functional; in short: as §4
[30] = system: Corynebacterium minutissimum; test: Antibacterial activity against Corynebacterium minutissimum after 48 hrs by broth microdilution method; assay type: functional; in short: as §4
[31] = system: Staphylococcus epidermidis; test: Antibacterial activity against Staphylococcus epidermidis after 48 hrs by broth microdilution method; assay type: functional
[32] = system: Staphylococcus aureus; test: Antibacterial activity against methicillin-susceptible Staphylococcus aureus after 48 hrs by broth microdilution method; assay type: functional
[33] = Antibacterial activity against Streptococcus dysgalactiae subsp. dysgalactiae after 48 hrs by broth microdilution method; assay type: functional
[34] = system: Streptococcus equi subsp. zooepidemicus; test: Antibacterial activity against Streptococcus equi subsp. zooepidemicus after 48 hrs by broth microdilution method; assay type: functional
[35] = system: Cutibacterium acnes; test: Antibacterial activity against drug-resistant Propionibacterium acnes P401:5 after 48 hrs by broth microdilution method; assay type: functional; in short: as §1
[36] = system: Cutibacterium acnes; test: Antibacterial activity against drug-resistant Propionibacterium acnes P425:1 after 48 hrs by broth microdilution method; assay type: functional; in short: as §1
[37] = system: Cutibacterium acnes; test: Antibacterial activity against drug-resistant Propionibacterium acnes P429:1 (SC) after 48 hrs by broth microdilution method; assay type: functional; in short: as §1
[38] = system: Cutibacterium acnes; test: Antibacterial activity against drug-resistant Propionibacterium acnes P429:1 (BC) after 48 hrs by broth microdilution method; assay type: functional; in short: as §1
[39] = system: Cutibacterium acnes; test: Antibacterial activity against drug-resistant Propionibacterium acnes SW54EA after 48 hrs by broth microdilution method; assay type: functional; in short: as §1
[40] = system: Cutibacterium acnes; test: Antibacterial activity against drug-resistant Propionibacterium acnes SW101T after 48 hrs by broth microdilution method; assay type: functional; in short: as §1
[41] = system: Cutibacterium acnes; test: Antibacterial activity against drug-resistant Propionibacterium acnes GE46EB after 48 hrs by broth microdilution method; assay type: functional; in short: as §1
[42] = system: Streptococcus pyogenes; test: Antibacterial activity against Streptococcus pyogenes after 20 to 24 hrs by broth microdilution method
[43] = system: Staphylococcus aureus; test: Antibacterial activity against methicillin-resistant Staphylococcus aureus after 20 to 24 hrs by broth microdilution method
[44] = system: Propionibacterium granulosum; test: Antibacterial activity against drug-resistant Propionibacterium granulosum QK6/92 after 48 hrs by broth microdilution method
[45] = system: Staphylococcus aureus; test: Antibacterial activity against borderline oxacillin-resistant Staphylococcus aureus after 20 to 24 hrs by broth microdilution method

## CCC[C@@H]1C[C@@H](C(=O)N[C@@H]([C@H]2O[C@H](SC)[C@H](O)[C@@H](O)[C@H]2O)[C@H](C)Cl)N(C)C1 [CLINDAMYCIN]
[1]
  MIC: 0.125 µg/mL (≈ 0.294 µM)
[2]
  MIC: ≤ 0.06 µg/mL
[3]
  MIC: ≤ 0.06 µg/mL
[4]
  MIC: ≤ 0.06 µg/mL
[5]
  MIC: 0.125 µg/mL (≈ 0.294 µM)
[6]
  MIC: 0.125 µg/mL (≈ 0.294 µM)
[7]
  MIC: ≤ 0.06 µg/mL
[8]
  MIC: ≤ 0.06 µg/mL
[9]
  MIC: ≤ 0.06 µg/mL
[10]
  MIC: 0.5 µg/mL (≈ 1.18 µM)
[11]
  MIC: 0.25 µg/mL (≈ 0.588 µM)
[12]
  MIC: 8 µg/mL (≈ 18.8 µM)
[13]
  MIC: 0.5 µg/mL (≈ 1.18 µM)
[14]
  MIC: ≥ 32 µg/mL
[15]
  MIC: > 512 µg/mL
[16]
  MIC: > 512 µg/mL
[17]
  MIC: ≥ 512 µg/mL
[18]
  MIC: ≤ 0.06 µg/mL
[19]
  MIC: 4 µg/mL (≈ 9.41 µM)
[20]
  MBC: > 32 µg/mL
[21]
  MBC: > 32 µg/mL
[22]
  MBC: 32 µg/mL (≈ 75.3 µM)
[23]
  Ratio: >=533
[24]
  Ratio: >4
[25]
  Ratio: >64
[26]
  Ratio: >2
[27]
  MIC: 7.97 µg/mL (≈ 18.8 µM)
[28]
  MIC: 7.97 µg/mL (≈ 18.8 µM)
[29]
  MIC: 7.97 µg/mL (≈ 18.8 µM)
[30]
  MIC: 7.97 µg/mL (≈ 18.8 µM)
[31]
  MIC: 1.12 µg/mL (≈ 2.64 µM)
[32]
  MIC: 1.16 µg/mL (≈ 2.73 µM)
[33]
  MIC: 0.12 µg/mL (≈ 0.282 µM)
[34]
  MIC: 0.11 µg/mL (≈ 0.259 µM)
[35]
  MIC: 1 µg/mL (≈ 2.35 µM)
[36]
  MIC: 512 µg/mL (≈ 1200 µM)
[37]
  MIC: 4 µg/mL (≈ 9.41 µM)
[38]
  MIC: 8 µg/mL (≈ 18.8 µM)
[39]
  MIC: 32 µg/mL (≈ 75.3 µM)
[40]
  MIC: 256 µg/mL (≈ 602 µM)
[41]
  MIC: 512 µg/mL (≈ 1200 µM)
[42]
  MIC: 0.07 µg/mL (≈ 0.165 µM)
[43]
  MIC: 1.16 µg/mL (≈ 2.73 µM)
[44]
  MIC: 1 µg/mL (≈ 2.35 µM)
[45]
  MIC: 1.16 µg/mL (≈ 2.73 µM)
